How the values were obtained:
Rattus norvegicus [1] = assay: Percentage peak pressor response in rat after peroral administration at a dose of 0.03 mg/kg of the compound.; format: functional; details: route oral
Method in brief: (§1)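 Conscious male Sprague-Dawley rats (300–400 g) fitted with arterial and venous catheters. Compound given orally as a suspension in 1 N NaOH–0.5% methocel (10:90). Pressor response to AII (0.1 μg/kg iv) measured before and after dosing. Peak inhibition of the AII response is expressed as a percentage at each dose.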

Rattus norvegicus [2] = assay: Percentage peak pressor response in rat after intravenous administration at a dose of 0.3 mg/kg of the compound.; format: functional
Method in brief: (§2)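 Male Sprague-Dawley rats (300–400 g), conscious, with arterial (blood pressure) and venous (dosing) catheters. Pressor responses to AII 0.1 μg/kg iv recorded before and after iv compound. Vehicle: saturated NaHCO3 15%, saline 35%, water 50%.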

Rattus norvegicus [3] = assay: Percentage peak pressor response in rat after intravenous administration at a dose of 0.03 mg/kg of the compound.; format: functional; method in brief: as §2
Rattus norvegicus [4] = assay: Percentage peak pressor response in rat after peroral administration at a dose of 0.3 mg/kg of the compound.; format: functional; details: route oral; method in brief: as §1
Rattus norvegicus [5] = assay: Percentage peak pressor response in rat after intravenous administration at a dose of 0.1 mg/kg of the compound.; format: functional; method in brief: as §2
Rattus norvegicus [6] = assay: Percentage peak pressor response in rat after peroral administration at a dose of 0.1 mg/kg of the compound.; format: functional; details: route oral; method in brief: as §1
[7] = biological target: Type-1 angiotensin II receptor (Oryctolagus cuniculus) (UniProt P34976); assay: Binding affinity towards Angiotensin receptor from rabbit aorta
[8] = biological target: Type-1 angiotensin II receptor (Rattus norvegicus) (UniProt P25095); assay: The compound was tested for inhibition of angiotensin II receptor induced pressor response in rat after intravenous administration.
Sequence of Type-1 angiotensin II receptor (Rattus norvegicus) (P25095 whole entry, looked up): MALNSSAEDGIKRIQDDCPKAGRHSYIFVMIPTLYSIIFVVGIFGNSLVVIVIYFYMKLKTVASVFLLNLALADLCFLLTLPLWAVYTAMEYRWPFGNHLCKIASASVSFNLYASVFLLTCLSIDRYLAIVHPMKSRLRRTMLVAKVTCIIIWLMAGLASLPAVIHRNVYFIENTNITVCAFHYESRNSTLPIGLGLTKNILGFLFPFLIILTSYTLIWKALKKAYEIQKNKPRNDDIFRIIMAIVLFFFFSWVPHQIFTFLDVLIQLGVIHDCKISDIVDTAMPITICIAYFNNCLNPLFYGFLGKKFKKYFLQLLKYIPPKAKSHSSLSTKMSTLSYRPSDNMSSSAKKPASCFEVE

Sequence of Type-1 angiotensin II receptor (Oryctolagus cuniculus) (P34976 whole entry, looked up): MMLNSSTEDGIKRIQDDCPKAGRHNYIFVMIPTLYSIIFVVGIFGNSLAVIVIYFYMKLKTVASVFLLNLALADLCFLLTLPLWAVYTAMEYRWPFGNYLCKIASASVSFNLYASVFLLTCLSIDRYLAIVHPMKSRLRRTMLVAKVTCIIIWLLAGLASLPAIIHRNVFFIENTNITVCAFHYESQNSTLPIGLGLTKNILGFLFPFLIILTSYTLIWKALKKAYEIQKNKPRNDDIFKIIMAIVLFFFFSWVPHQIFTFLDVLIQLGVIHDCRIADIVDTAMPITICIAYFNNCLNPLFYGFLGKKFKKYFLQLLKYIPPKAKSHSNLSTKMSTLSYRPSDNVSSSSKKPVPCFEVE

Row | Compound | IC50 [7] [nM] | ED50 [8] [mg/kg] | also measured
1 | CCc1nc2c(C)cc(C)nc2n1Cc1ccc(-c2ccccc2-c2nn[nH]n2)cc1 [L-158809] | – | – | Peak inhibition (Rattus norvegicus [1]): 52%; Peak inhibition (Rattus norvegicus [2]): 99%; Peak inhibition (Rattus norvegicus [3]): 36%; Peak inhibition (Rattus norvegicus [4]): 92%; Peak inhibition (Rattus norvegicus [5]): 85%; Peak inhibition (Rattus norvegicus [6]): 75%
2 | CCCCc1nc2c(C)cc(C)nc2n1Cc1ccc(-c2ccccc2-c2nn[nH]n2)cc1 | 0.5 | 0.45 | –
3 | CCCc1nc2c(C)cc(C)nc2n1Cc1ccc(-c2ccccc2-c2nn[nH]n2)cc1 | 0.3 | 0.087 | –
4 | CCCc1nc2ccc(C)nc2n1Cc1ccc(-c2ccccc2-c2nn[nH]n2)cc1 | 2 | 1 | –
5 | CCCc1nc2c(C)ccnc2n1Cc1ccc(-c2ccccc2-c2nn[nH]n2)cc1 | 1 | – | –
6 | CCCCC1=NC(Cl)C(C(=O)O)N1Cc1ccc(-c2ccccc2-c2nn[nH]n2)cc1 (stereo not given) | 6 | – | –
7 | CCCc1nc2cccnc2n1Cc1ccc(-c2ccccc2-c2nn[nH]n2)cc1 | 8 | – | –
